pIC50: −log10 of the molar value. Active and inactive are the calls of the source. The calls are words filed in the database; no cut-off is given here.
Legend:
L1210 = experiment: In vitro for cytotoxicity against murine leukemia cells (L1210); type: functional, cell-based; details: Mus musculus
P388 [1] = experiment: Compound was evaluated in vivo for antitumor activity against P388 leukemia; i denotes Inactive; type: functional, organism-based; details: Mus musculus
Summary of the method: (§1)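 Mice given 10^6 P388 leukemia cells intraperitoneally, then drug intraperitoneally in 0.1 mL 30% v/v ethanol-water on days 1, 5 and 9. D50 (mg/kg per day giving 50% ILS) read from dose-response graph. ILS at optimal dose versus untreated controls. Long-term survival counted at 30 days.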

HCT-8 = experiment: In vitro for cytotoxicity against human colon tumor cells (HCT-8) in culture; type: functional, cell-based
poly[d(A-T)] = experiment: Binding constant relative to amsacrine (Δlog K) for DNA binding by ethidium bromide displacement; details: Bos taurus
P388 [2] = experiment: In vivo for antitumor activity against P388 leukemia.; type: functional, Mus musculus; summary of the method: as §1
P388 [3] = experiment: Evaluated in vivo for antitumor activity against P388 leukemia; g denotes ILS of 50% could not be reached at any dose level; type: functional, organism-based; details: Mus musculus; summary of the method: as §1
P388 [4] = experiment: In vivo for antitumor activity against P388 leukemia; type: functional, Mus musculus; summary of the method: as §1
[5] = tested on: Lewis lung carcinoma cell line; experiment: In vivo for antitumor activity against Lewis lung carcinoma; type: functional, Mus musculus
Summary of the method: (§2)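 Mice inoculated intravenously with 10^6 Lewis lung carcinoma cells, then drug intraperitoneally in 0.1 mL 30% v/v ethanol-water on days 5, 9 and 13. D50 (mg/kg per day for 50% ILS) taken from dose-response graph. ILS at optimal dose versus untreated tumor-bearing controls. Survivors counted at 40 days.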

[6] = tested on: Lewis lung carcinoma cell line; experiment: Evaluated in vivo for antitumor activity against Lewis lung carcinoma; i denotes Inactive; type: functional, organism-based; details: Mus musculus; summary of the method: as §2
[7] = tested on: Lewis lung carcinoma cell line; experiment: Evaluated in vivo for antitumor activity against Lewis lung carcinoma; g denotes ILS of 50% could not be reached at any dose level; type: functional, organism-based; details: Mus musculus; summary of the method: as §2

| SMILES | pIC50 (L1210) | ILSmax (P388 [1]) | pIC50 (HCT-8) | Δlog K (poly[d(A-T)]) | OD (P388 [2]) [mg/kg] | D50 (P388 [3]) | ILSmax (P388 [4]) [%] | OD [5] [mg/kg] | ILSmax [6] | D50 [7] | D50 (P388 [4]) [mg/kg] |
| --- | --- | --- | --- | --- | --- | --- | --- | --- | --- | --- | --- |
| CNc1cc(NS(C)(=O)=O)ccc1Nc1c2ccccc2nc2c(C)ccc(C)c12 | 5.77 | inactive | 5.68 | 6.18 | 65 | ILS of 50% could not be reached |  |  |  |  |  |
| CNC(=O)c1ccc(Cl)c2c(Nc3ccc(NS(C)(=O)=O)cc3NC)c3ccccc3nc12 | < 5.80 |  | 5.32 | 6.75 | 150 | ILS of 50% could not be reached | 38 |  |  |  |  |
| CNc1cc(NS(C)(=O)=O)ccc1Nc1c2ccccc2nc2ccc(Cl)cc12 | < 5.80 | inactive | 5.60 |  | 100 | ILS of 50% could not be reached |  | 150 | inactive | ILS of 50% could not be reached |  |
| CNc1cc(NS(C)(=O)=O)ccc1Nc1c2ccccc2nc2ccc(OC)cc12 | 5.92 |  | 5.72 | 5.8 | 100 | ILS of 50% could not be reached | 25 | 150 | inactive | ILS of 50% could not be reached |  |
| CNc1cc(NS(C)(=O)=O)ccc1Nc1c2ccccc2nc2cc(NC(=O)OC)ccc12 | 7.12 |  | 6.15 | 7.21 | 13.3 |  | 135 | 8.9 | inactive | ILS of 50% could not be reached | 1.5 |
| CNc1cc(NS(C)(=O)=O)ccc1Nc1c2ccccc2nc2c1ccc1ccccc12 | 6.72 |  | 6.40 | 7.46 | 45 |  | 50 | 20 | inactive | ILS of 50% could not be reached | 45 |
| CNc1cc(NS(C)(=O)=O)ccc1Nc1c2ccccc2nc2c(Br)cccc12 | 6.72 |  | 5.74 | 6.37 | 100 | ILS of 50% could not be reached | 35 | 100 | inactive | ILS of 50% could not be reached |  |
| CNc1ccc2c(Nc3ccc(NS(C)(=O)=O)cc3NC)c3ccccc3nc2c1 | 8.24 |  | 6.09 | 7.53 | 2.6 |  | 208 | 2.6 | inactive | ILS of 50% could not be reached | 0.2 |
| CNc1cc(NS(C)(=O)=O)ccc1Nc1c2ccccc2nc2c(C(=O)NCC(N)=O)cccc12 | 5.46 |  | < 6.98 | 5.57 | 68 |  | 87 | 45 | inactive | ILS of 50% could not be reached | 45 |

Source: ChEMBL document CHEMBL1123442 (J Med Chem, 1986)
